# The list is not random: actives were taken first. Their share in the collection is about 1.3%.
# PME-1 primary = blocks human protein phosphatase methylesterase 1; Q9Y570; recombinant PME-1, FP-Rh probe fluorescence polarization; inhibition, % at 5.9 µM; 320,000 compounds, 0.53% hits;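 active = inhibition above the campaign mean of all compounds plus 3 SD, cut at about 26% in these data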;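 also: competitive labeling of PME-1 active site by serine hydrolase directed probe; 0% = PME-1 with DMSO and 100% = wells lacking PME-1 enzyme; inhibitors block probe labeling so polarization falls and inhibition rises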
# Fam108B counter = Fam108B inhibition, counter-screen for RBBP9 inhibitors | recombinant Fam108B, FP-Rh probe fluorescence polarization | 300,000 compounds, 0.33% hits | AID 1947 | inhibition, % at 9.51 µM;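 active = inhibition above the screen mean inhibition plus 3 SD, computed separately per campaign, cut at about 18% in these data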;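 also: inhibitors lower polarization as less probe binds the enzyme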
# RBBP9 inh = human RBBP9 hydrolase inhibition. AID 1515. O75884. 220,000 compounds, 0.2% hits. recombinant RBBP9, FP-Rh probe fluorescence polarization. inhibition, % at 7.94 µM;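 active = inhibition above the campaign mean of all tested compounds plus 3 SD, cut at about 14% in these data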;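 also: plate controls were DMSO wells with RBBP9 for no effect and wells lacking RBBP9 protein for full effect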
#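 System: RBBP9 protein / Quantity: 2.5 µM RBBP9 dispensing solution, before mixing / Also added: Serine-hydrolase probe FP-Rh, 375 nM pre-mixing / Dosing: 7.94 µM single dose, 0.794% DMSO / Timing: enzyme-compound preincubation 30 min, then probe labeling 45 min, 25 °C / Signal: FP readout at 525/598 nm / Controls: DMSO-treated enzyme wells and wells lacking RBBP9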
# LYPLA1 counter = counter-screen for PME1 inhibitors: inhibitors of human LYPLA1; 320,000 compounds, 0.16% hits; O75608; recombinant LYPLA1, FP-Rh probe fluorescence polarization; inhibition, % at 5.9 µM;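 active = inhibition above the mean of all tested compounds plus 3 SD, set per campaign, cut at about 14% in these data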;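 also: inhibitors block serine hydrolase probe labeling of LYPLA1 so polarization falls; 0% = enzyme with DMSO and 100% = wells lacking LYPLA1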
# Target sequence (O75608 whole entry, looked up): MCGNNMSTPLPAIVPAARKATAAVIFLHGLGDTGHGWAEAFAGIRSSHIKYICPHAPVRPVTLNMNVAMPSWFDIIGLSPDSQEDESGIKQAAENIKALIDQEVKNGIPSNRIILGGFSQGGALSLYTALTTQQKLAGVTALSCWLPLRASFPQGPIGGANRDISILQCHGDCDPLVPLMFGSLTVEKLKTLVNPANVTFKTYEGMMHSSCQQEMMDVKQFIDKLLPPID
# LYPLA2 counter = blocks human lysophospholipase 2, a PME1 counter-screen; AID 2177; O95372; inhibition, % at 5.9 µM; recombinant LYPLA2, FP-Rh probe fluorescence polarization; 320,000 compounds, 0.38% hits;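 active = inhibition above the screen-wide mean plus 3 SD, limit set per campaign, cut at about 26% in these data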;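 also: 0% = LYPLA2 with DMSO and 100% = wells lacking LYPLA2 enzyme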
# Target sequence (O95372 whole entry, looked up): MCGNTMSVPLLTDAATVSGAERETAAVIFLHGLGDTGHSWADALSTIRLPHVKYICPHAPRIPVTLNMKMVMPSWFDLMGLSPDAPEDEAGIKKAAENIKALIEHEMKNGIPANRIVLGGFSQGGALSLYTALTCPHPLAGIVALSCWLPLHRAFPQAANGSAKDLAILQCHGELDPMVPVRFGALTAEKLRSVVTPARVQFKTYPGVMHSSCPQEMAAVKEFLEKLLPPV
# PAD4 inh = inhibitors of human PAD4 | Q9UM07 | recombinant PAD4, RCA probe fluorescence polarization | inhibition, % at 6.36 µM | 330,000 compounds, 0.41% hits | AID 485272;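 active = percent inhibition above a cutoff equal to the mean of all tested compounds plus 3 SD, cut at about 15% in these data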;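 also: 0% = PAD4 with RCA probe and DMSO and 100% = probe without PAD4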
# Numbers without * were called inactive; nt = not tested or not shown.
SMILES,PME-1 primary,Fam108B counter,RBBP9 inh,LYPLA1 counter,LYPLA2 counter,PAD4 inh
Oc1[nH]c2ccccc2c1N=Nc1nc(Nc2ccccc2)nc(N2CCOCC2)n1,-3,-32,-5,-5,-9,3
CCc1ccc2[nH]c(O)c(N=NC3=NC(=O)CS3)c2c1,32*,17,1,5,3,3
Brc1ccc(/C=N/Nc2nc3ccccc3o2)cc1,31*,-6,nt,-3,4,-7
Cc1cc(C)c(S(=O)(=O)/N=C2/C=C(SCC(=O)O)C(=O)c3ccccc32)cc1C,nt,nt,1,nt,nt,nt
O=C(Nc1ccc(N2CCOCC2)c2nonc12)C1CCCC1,6,5,13,0,1,-10
COCCCN1CN(Cc2ccccc2)CNC1=S,-3,-1,-8,0,0,-2
CN(C)c1ccc(NC(=O)Nc2ccc3snnc3c2)cc1,32*,9,8,-9,1,-1
Cc1cccc(C)c1NC(=O)COC(=O)c1cccc2c1C(=O)c1ccccc1C2=O,71*,-10,-5,1,-7,-6
CCOc1ccc(CCNC(=O)CSc2nc3ncc(Cl)cc3[nH]2)cc1OCC,-9,-6,nt,5,-3,-1
Cc1ccc(NC(=O)COC(=O)Cc2ccsc2)c(C)c1,4,0,-1,3,3,-4
COc1ccc2cc3c(N)c(C(=O)NCc4ccco4)sc3nc2c1,35*,5,-6,-6,-1,-2
O=C(OCCOCCN=C1NS(=O)(=O)c2ccccc21)c1ccccc1Br,34*,-1,nt,0,-1,-5
COc1cccc(C(C)N(C)Cc2nc(-c3ccoc3)oc2C)c1 (stereo not drawn),0,0,-13,3,1,-7
Cc1ccc(NC(=O)C(C)SCc2nc3sc(C)c(C)c3c(=O)[nH]2)nc1 (stereo not drawn),-3,11,nt,0,4,3
COc1ccc(C(C[N+](=O)[O-])c2c(-c3ccccc3)cc3ccccn23)cc1OC (stereo not drawn),5,3,-19,-2,8,-3
Cc1[nH]c2ccccc2c1/C=N/NC(=O)c1cccc(F)c1,11,0,-11,1,0,-6
CCOc1ccc(N=Nc2c(=O)[nH]n3c(=O)c4c([nH]c23)CCCC4)cc1,44*,5,0,-1,2,4
CC(C(=O)Nc1ccc(C(=O)O)c(O)c1)N1C(=O)/C(=C\c2ccco2)SC1=S (stereo not drawn),-31,19*,nt,1,-7,11
Cc1noc(C)c1C(=O)OCC(=O)Nc1cccc(S(N)(=O)=O)c1,5,3,2,3,2,3
Cn1c(=O)c2c(nc3sccn32)n(C)c1=O,2,3,6,1,10,-4
COc1cccc(NC(=O)C(=O)N2CCOCC2)c1,-4,-3,-1,-1,-5,2
O=C(O)c1cc(NN=Nc2ccc(Br)cc2)cc([N+](=O)[O-])c1,40*,2,-2,9,6,-2
O=C(N/N=C/c1c[nH]c2ccccc12)C1CC1(c1ccccc1)c1ccccc1 (stereo not drawn),31*,12,-9,1,6,3
CC(=O)Cc1cc(O)c2ccccc2c1OC(=O)c1ccc(Br)cc1,28*,2,-7,-3,-6,-12
COC(=O)c1ccc(NC(=O)Nc2ccc(OC)cc2)cc1,29*,5,5,-2,-6,-1
COc1cc(/C=C2\CC/C(=C\c3cc(OC)c(O)c(OC)c3)C2=O)cc(OC)c1O,-7,-6,19*,-15,-20,-4
Cc1cc(C(=O)CSc2nc(N)cc(N)n2)c(C)n1-c1cccc(C(F)(F)F)c1,29*,-1,-9,-4,1,-14
CCc1nnc(NC(=O)CSCc2cc(=O)n3nc(C)sc3n2)s1,-1,0,nt,0,1,1
CSc1cccc(CN2CCC(Oc3cccc(C(=O)N4CCCC4)c3)CC2)c1,2,0,nt,2,9,-3
CCOC(=O)N1CCN(/C=C(\C#N)c2nc3ccccc3s2)CC1,0,0,3,-4,-6,-8

# Bioassay records (PubChem BioAssay)
